Laboratory results published in ChEMBL document CHEMBL1687793, “Complementation of a Saccharomyces cerevisiae ERG11/CYP51 (sterol 14α-demethylase) doxycycline-regulated mutant and screening of the azole sensitivity of Aspergillus fumigatus isoenzymes CYP51A and CYP51B” (2010).
In brackets after ≈: the same amount, converted by molar mass.

Assays:
Type in all cases: functional
[1] = test system: Saccharomyces cerevisiae; test: Antimicrobial activity against Saccharomyces cerevisiae YUG37 transformed with plasmid carrying cyp51A gene with doxycycline-regulatable promoter by broth dilution method in presence of doxycycline
How it was run: (§1)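 CLSI M27-A2 broth microdilution in induction medium (galactose plus raffinose, 2%) containing 5 μg ml−1 doxycycline. Inoculum 2.5 × 10^3 cells ml−1. Final fluconazole 0.031–16 μg ml−1; clotrimazole, itraconazole and posaconazole 0.004–2.0 μg ml−1. Plates incubated at 30°C and scored at 72 h. MIC is the lowest concentration giving ≥80% growth inhibition versus drug-free control wells.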

[2] = test system: Saccharomyces cerevisiae; test: Antimicrobial activity against Saccharomyces cerevisiae YUG37 transformed with plasmid carrying cyp51B gene with doxycycline-regulatable promoter by broth dilution method in presence of doxycycline; how it was run: as §1
[3] = test system: Saccharomyces cerevisiae; test: Antimicrobial activity against Saccharomyces cerevisiae YUG37 transformed with plasmid carrying cyp51A gene in reverse orientation without doxycycline-regulatable promoter by broth dilution method
How it was run: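 Reverse-oriented cyp51A control strain tested in galactose/raffinose medium without doxycycline. Otherwise CLSI M27-A2 broth microdilution with inoculum 2.5 × 10^3 cells ml−1. Incubated at 30°C and read at 72 h. MIC is the lowest concentration giving ≥80% growth inhibition relative to control wells.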

[4] = test system: Saccharomyces cerevisiae; test: Induction of lanosterol/obtusifoliol production in Saccharomyces cerevisiae YUG37 transformed with plasmid carrying cyp51A gene with compound-regulatable promoter by GC-MS analysis
How it was run: (§2)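 YUG37-erg11 yeast (native ERG11 under a doxycycline-regulatable promoter) carrying pYES2.1 with intronless A. fumigatus cyp51A or cyp51B. Single colonies, triplicate constructs, were grown in YM with 2% galactose/raffinose plus 5 μg ml−1 doxycycline for 72 h at 30°C and 180 rpm. Sterols were analysed by GC-MS and reported as mean % of sterol composition (SD).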

[5] = test system: Saccharomyces cerevisiae; test: Induction of 14alpha-Methylergosta 8,24-dien- 3beta-6alpha-diol production in Saccharomyces cerevisiae YUG37 transformed with plasmid carrying cyp51A gene in reverse orientation without doxycycline-regulatable promoter by GC-MS analysis
How it was run: (§3)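 The control was YUG37-erg11 transformed with pYES2.1 carrying reverse-oriented cyp51A, in triplicate. It was cultured 72 h (30°C, 180 rpm) in galactose/raffinose (2%) YM either with 5 μg ml−1 doxycycline or without doxycycline. GC-MS sterol profiling gave mean % of sterol composition (SD).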

[6] = test system: Saccharomyces cerevisiae; test: Induction of ergosterol production in Saccharomyces cerevisiae YUG37 transformed with plasmid carrying cyp51A gene with compound-regulatable promoter by GC-MS analysis; how it was run: as §2
[7] = test system: Saccharomyces cerevisiae; test: Induction of 14alpha-Methylergosta 8,24-dien- 3beta-6alpha-diol production in Saccharomyces cerevisiae YUG37 transformed with plasmid carrying cyp51A gene with compound-regulatable promoter by GC-MS analysis; how it was run: as §2
[8] = test system: Saccharomyces cerevisiae; test: Induction of 4,14alpha-dimethylcholesta 8,24-dienol production in Saccharomyces cerevisiae YUG37 transformed with plasmid carrying cyp51A gene in reverse orientation without doxycycline-regulatable promoter by GC-MS analysis; how it was run: as §3
[9] = test system: Saccharomyces cerevisiae; test: Induction of ergosterol production in Saccharomyces cerevisiae YUG37 transformed with plasmid carrying cyp51B gene with compound-regulatable promoter by GC-MS analysis; how it was run: as §2
[10] = test system: Saccharomyces cerevisiae; test: Induction of ergosterol production in Saccharomyces cerevisiae YUG37 transformed with plasmid carrying cyp51A gene in reverse orientation without doxycycline-regulatable promoter by GC-MS analysis; how it was run: as §3
[11] = test system: Saccharomyces cerevisiae; test: Induction of 4alpha-methylfecosterol production in Saccharomyces cerevisiae YUG37 transformed with plasmid carrying cyp51A gene in reverse orientation without doxycycline-regulatable promoter by GC-MS analysis; how it was run: as §3
[12] = test system: Saccharomyces cerevisiae; test: Induction of 4alpha-methylfecosterol production in Saccharomyces cerevisiae YUG37 transformed with plasmid carrying cyp51A gene with compound-regulatable promoter by GC-MS analysis; how it was run: as §2
[13] = test system: Saccharomyces cerevisiae; test: Induction of 4,14alpha-dimethylcholesta 8,24-dienol production in Saccharomyces cerevisiae YUG37 transformed with plasmid carrying cyp51A gene with compound-regulatable promoter by GC-MS analysis; how it was run: as §2
[14] = test system: Saccharomyces cerevisiae; test: Induction of 4,14alpha-dimethylcholesta 8,24-dienol production in Saccharomyces cerevisiae YUG37 transformed with plasmid carrying cyp51B gene with compound-regulatable promoter by GC-MS analysis; how it was run: as §2
[15] = test system: Saccharomyces cerevisiae; test: Induction of 4alpha-methylfecosterol production in Saccharomyces cerevisiae YUG37 transformed with plasmid carrying cyp51B gene with compound-regulatable promoter by GC-MS analysis; how it was run: as §2
[16] = test system: Saccharomyces cerevisiae; test: Induction of 14alpha-Methylergosta 8,24-dien- 3beta-6alpha-diol production in Saccharomyces cerevisiae YUG37 transformed with plasmid carrying cyp51B gene with compound-regulatable promoter by GC-MS analysis; how it was run: as §2
[17] = test system: Saccharomyces cerevisiae; test: Induction of lanosterol/obtusifoliol production in Saccharomyces cerevisiae YUG37 transformed with plasmid carrying cyp51B gene with compound-regulatable promoter by GC-MS analysis; how it was run: as §2
[18] = test system: Saccharomyces cerevisiae; test: Induction of lanosterol/obtusifoliol production in Saccharomyces cerevisiae YUG37 transformed with plasmid carrying cyp51A gene in reverse orientation without doxycycline-regulatable promoter by GC-MS analysis; details: in the assay text read “with doxycycline-regulatable promoter” for “without doxycycline-regulatable promoter”; how it was run: as §3
[19] = test system: Saccharomyces cerevisiae; test: Ratio of MIC for Saccharomyces cerevisiae YUG37 transformed with plasmid carrying cyp51A gene with compound-regulatable promoter to MIC for Saccharomyces cerevisiae YUG37 transformed with plasmid carrying cyp51B gene with compound-regulatable promoter

## Clc1ccccc1C(c1ccccc1)(c1ccccc1)n1ccnc1 [CLOTRIMAZOLE]
[1]
  MIC: 0.016 µg/mL
[2]
  MIC: 0.016 µg/mL
[3]
  MIC: 0.016 µg/mL (≈ 0.0464 µM)

## C[C@H]1c2cccc(O)c2C(=O)C2=C(O)[C@]3(O)C(=O)C(C(N)=O)=C(O)[C@@H](N(C)C)[C@@H]3[C@@H](O)[C@@H]21.O [DOXYCYCLINE]
[4]
  Activity: 34.1%
[5]
  Activity: 51.1%
[6]
  Activity: 40.8%
[7]
  Activity: 20.5%
[8]
  Activity: 3.3%
[9]
  Activity: 39.5%
[10]
  Activity: 4%
[11]
  Activity: 1.9%
[12]
  Activity: 2%
[13]
  Activity: 2.6%
[14]
  Activity: 2.9%
[15]
  Activity: 1.7%
[16]
  Activity: 10.5%
[17]
  Activity: 45.4%
[18]
  Activity: 40.6%

## OC(Cn1cncn1)(Cn1cncn1)c1ccc(F)cc1F [FLUCONAZOLE]
[1]
  MIC: 8 µg/mL
[2]
  MIC: 0.5 µg/mL
[3]
  MIC: 0.25 µg/mL (≈ 0.816 µM)
[19]
  Ratio: 16

## CCC(C)n1ncn(-c2ccc(N3CCN(c4ccc(OCC5COC(Cn6cncn6)(c6ccc(Cl)cc6Cl)O5)cc4)CC3)cc2)c1=O (stereo unspecified) [ITRACONAZOLE]
[1]
  MIC: 0.125 µg/mL
[2]
  MIC: 0.125 µg/mL
[3]
  MIC: 0.031 µg/mL (≈ 0.0439 µM)

## CC[C@@H]([C@H](C)O)n1ncn(-c2ccc(N3CCN(c4ccc(OC[C@@H]5CO[C@@](Cn6cncn6)(c6ccc(F)cc6F)C5)cc4)CC3)cc2)c1=O [POSACONAZOLE]
[1]
  MIC: 0.063 µg/mL
[2]
  MIC: 0.063 µg/mL
[3]
  MIC: 0.063 µg/mL (≈ 0.0899 µM)

## C[C@@H](c1ncncc1F)[C@](O)(Cn1cncn1)c1ccc(F)cc1F [VORICONAZOLE]
[1]
  MIC: 0.004 µg/mL
[2]
  MIC: 0.004 µg/mL
[3]
  MIC: 0.004 µg/mL (≈ 0.0115 µM)
